Results on one protein are retold here after ChEMBL document CHEMBL1124804, “Substituted vitamin K epoxide analogues. New competitive inhibitors and substrates of vitamin K1 epoxide reductase” (J Med Chem, 1990).

In general, Vmax refers to the top rate of the reaction or transport when substrate is in excess. As usually defined, the Km is the substrate concentration at which the rate is half of its maximum.

Substrate in series [1]: C/C(=C\CC12OC1(C)C(=O)c1ccccc1C2=O)CCCC(C)CCCC(C)CCCC(C)C
Description: (§1) Vmax value at Vitamin K epoxide reductase. A digest of the protocol: (§2)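 Analogues served as alternative substrates in place of vitamin K1 epoxide for beef liver microsomal reductase (0.02% Emulgen 911, DTT), at 10–100 μM (12 levels). Km and Vmax came from rates of quinone product formation, not from substrate consumption. They were reported only where the quinone product was stable to DTT.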

Substrate in series [2]: CC(C)CCCC(C)CCCC(C)CCCC(C)CCC12OC1(C)C(=O)c1ccccc1C2=O
The description is as §1. Summed up:
as §2

Substrate in series [3]: C/C(=C\C(O)C12OC1(C)C(=O)c1ccccc1C2=O)CCCC(C)CCCC(C)CCCC(C)C
Described as §1. Summed up: as §2

Substrate in series [4]: CC(C)CCCC(C)CCCC(C)CCCC(C)CC(O)C12OC1(C)C(=O)c1ccccc1C2=O
The series is described as §1. A digest of the protocol: as §2

Substrate in series [5]: C/C(=C\CC12OC1(CF)C(=O)c1ccccc1C2=O)CCCC(C)CCCC(C)CCCC(C)C
The description is as §1. Summed up:
as §2

Substrate in series [6]: C/C(=C\CC12OC1(CO)C(=O)c1ccccc1C2=O)CCCC(C)CCCC(C)CCCC(C)C
Described as §1. A digest of the protocol:
as §2

Substrate in series [7]: CC(C)CCCC(C)CCCC(C)CCCC(C)/C=C/C12OC1(C)C(=O)c1ccccc1C2=O
The description is as §1. A digest of the protocol:
as §2

Substrate in series [8]: C/C(=C\CC12OC1(C)C(=O)c1ccccc1C2=O)CCCC(C)CCCC(C)CCCC(C)C
Description: (§3) Km value at Vitamin K epoxide reductase. A digest of the protocol: as §2

Substrate in series [9]: CC(C)CCCC(C)CCCC(C)CCCC(C)CCC12OC1(C)C(=O)c1ccccc1C2=O
The series is described as §3. A digest of the protocol:
as §2

Substrate in series [10]: C/C(=C\C(O)C12OC1(C)C(=O)c1ccccc1C2=O)CCCC(C)CCCC(C)CCCC(C)C
Described as §3. Summed up:
as §2

Substrate in series [11]: CC(C)CCCC(C)CCCC(C)CCCC(C)CC(O)C12OC1(C)C(=O)c1ccccc1C2=O
The series is described as §3. A digest of the protocol: as §2

Substrate in series [12]: C/C(=C\CC12OC1(CF)C(=O)c1ccccc1C2=O)CCCC(C)CCCC(C)CCCC(C)C
Described as §3. Summed up:
as §2

Substrate in series [13]: C/C(=C\CC12OC1(CO)C(=O)c1ccccc1C2=O)CCCC(C)CCCC(C)CCCC(C)C
The series is described as §3. Summed up: as §2

Substrate in series [14]: CC(C)CCCC(C)CCCC(C)CCCC(C)/C=C/C12OC1(C)C(=O)c1ccccc1C2=O
The description is as §3. Summed up: as §2

B1: Vitamin K epoxide reductase complex subunit 1 (Bos taurus), Q6B4J2 (protein)
chain: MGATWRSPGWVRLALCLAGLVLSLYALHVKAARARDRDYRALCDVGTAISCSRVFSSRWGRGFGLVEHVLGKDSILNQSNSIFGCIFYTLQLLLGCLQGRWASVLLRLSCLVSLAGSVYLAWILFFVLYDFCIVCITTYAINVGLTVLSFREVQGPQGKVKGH
For the protein B1, the Vmax in [1] came to 2.9 pmol/s/mg; in series [2] it was 2.1 pmol/s/mg; in [3], 2.4 pmol/s/mg; in series [4], 1.6 pmol/s/mg; in [5], 4 pmol/s/mg; in series [6] it was 3.4 pmol/s/mg. The Vmax in series [7] is 2 pmol/s/mg. In addition, the Km is 18 µM in [8]; 30 µM in series [9]; 25 µM in series [10]; 34 µM in series [11]; 20 µM in series [12]; 10 µM in series [13]. The Km in series [14] amounted to 68 µM.
